TRPC6 inh = mouse TRPC6 channel inhibition; B-score at 10 µM; 1.1% of 310,000 active; AID 2553; HEK293-TRPC6, membrane potential dye, ACh-evoked depolarization; hits give low values; Q61143;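 active = B-score under library mean minus 3 SD, initial fluorescence not abnormally high, positive integrated signal ratio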;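 also: B-score derived from integrated fluorescence ratio over the kinetic read; more negative B-score means stronger inhibition of depolarization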
Target sequence (Q61143 whole entry, looked up): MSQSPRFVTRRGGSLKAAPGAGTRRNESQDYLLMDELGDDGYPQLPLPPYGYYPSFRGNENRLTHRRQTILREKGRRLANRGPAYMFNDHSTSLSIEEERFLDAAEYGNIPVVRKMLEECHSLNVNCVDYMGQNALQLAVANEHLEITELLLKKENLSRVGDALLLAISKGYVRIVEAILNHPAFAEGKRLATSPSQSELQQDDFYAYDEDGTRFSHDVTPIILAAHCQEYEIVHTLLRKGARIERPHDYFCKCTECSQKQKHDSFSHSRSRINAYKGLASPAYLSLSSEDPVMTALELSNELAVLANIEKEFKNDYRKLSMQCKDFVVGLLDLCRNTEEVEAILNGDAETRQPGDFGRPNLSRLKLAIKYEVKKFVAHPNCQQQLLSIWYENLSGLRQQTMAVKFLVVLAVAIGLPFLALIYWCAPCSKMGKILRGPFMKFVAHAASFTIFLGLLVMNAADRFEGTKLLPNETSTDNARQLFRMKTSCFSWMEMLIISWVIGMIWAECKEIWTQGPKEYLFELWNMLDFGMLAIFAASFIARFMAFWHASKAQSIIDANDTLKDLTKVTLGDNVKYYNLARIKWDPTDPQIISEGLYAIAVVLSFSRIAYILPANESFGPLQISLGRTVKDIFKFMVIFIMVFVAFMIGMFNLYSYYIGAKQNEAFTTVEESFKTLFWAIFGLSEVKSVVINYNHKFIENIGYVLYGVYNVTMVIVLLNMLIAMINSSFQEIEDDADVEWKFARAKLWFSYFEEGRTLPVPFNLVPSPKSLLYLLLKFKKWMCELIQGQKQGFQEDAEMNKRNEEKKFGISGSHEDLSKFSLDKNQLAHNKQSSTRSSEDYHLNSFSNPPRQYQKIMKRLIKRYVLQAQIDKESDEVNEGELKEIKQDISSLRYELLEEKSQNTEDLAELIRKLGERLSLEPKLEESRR
TRPC4 inh = inhibitors of mouse TRPC4 channel | HEK293 TRPC4beta/mu-opioid, DAMGO-evoked Fluo4 calcium flux; hits give low values | B-score at 10 µM | 0.39% of 300,000 active | AID 2247;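 active = B-score over 3 SD under the library average, no early fluorescence shift, positive overall ratio signal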
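material = TRPC4beta/mu-opioid receptor HEK293 cell line | probe or stimulus = sequential submaximal and maximal DAMGO stimulation | compound dosing = one concentration per compound | measured by = Fluo4 Ca2+ flux fluorescence | evaluation = integrated fluorescence ratio relative to baseline, converted to per-well B score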
TRPC4 agonist = TRPC4 (mouse) channel activation; HEK293 TRPC4beta/mu-opioid, Fluo4 calcium fluorescence; hits give high values; AID 2237; B-score at 10 µM; 0.49% of 310,000 active;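 active = B-score above 5 SD of library B-scores, and initial fluorescence ratio not above library mean plus 5 SD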;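 also: positive B-score marks a calcium rise read as TRPC4 activation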
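Assay system: HEK293 stable line with TRPC4beta plus mu-opioid receptor; schedule: 45 min room-temperature Fluo4 loading, 110 s read; technique: kinetic Fluo4 calcium fluorescence; evaluation: integrated baseline-normalised fluorescence ratio, converted to per-well B score; controls: buffer (low) and maximal DAMGO (high)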
TRPC6 activator = mouse TRPC6 channel activation; Q61143; HEK293-TRPC6 membrane potential dye fluorescence; hits give high values; B-score at 10 µM; 0.13% of 310,000 active; AID 2550;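 active = B-score of the integrated fluorescence ratio above library mean plus 3 SD, and starting fluorescence ratio within library mean plus 5 SD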;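 also: higher score means more depolarization so channel activation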
TRPC4 PAM = TRPC4 (mouse) allosteric potentiation; B-score at 10 µM; HEK293 TRPC4beta/mu-opioid, DAMGO EC20, Fluo-4 Ca2+ flux; hits give high values; 0.42% of 310,000 active; AID 2227; Q9QUQ5;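 active = B-score of calcium response area above 5 SD of library B-scores, with initial fluorescence ratio within 5 SD of library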;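 also: B-score of integrated fluorescence ratio over time as area under calcium response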
TRPC4 sel inh 2 = second selectivity test of TRPC6 inhibitors: effect on mouse TRPC4; shares compounds with TRPC6 inh; AID 2776; 42% of 920 active; HEK293 TRPC4/MOR, membrane potential dye fluorescence; channel activated by saturating DAMGO dose; inhibition, % at 10 µM;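 active = compounds whose fluorescence signal differed from control wells by over 3 SD, either direction, in both duplicate plates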
TRPC4 spec = mouse TRPC4 off-target activity of TRPC6 inhibitors. shares compounds with TRPC6 inh. HEK293 TRPC4/mu-opioid, membrane potential fluorescence. activity change, negative = inhibition, % at 10 µM. 61% of 920 active. AID 2777;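 active = rise or fall in signal beyond 3 SD of buffer-only wells in both replicate plates, either sign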;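 also: integrated kinetic ratio of fluorescence range over baseline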
HEK293 MPD ctr 2-1 = second counter-screen for TRPC6 inhibitors: parental HEK293 cells. signal change vs control, % at 10 µM. 31% of 920 active. shares compounds with TRPC6 inh. parental HEK293 membrane potential dye fluorescence; maximal acetylcholine challenge after compound addition;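 active = membrane potential signal moving either way by over 3 SD of the maximum-effect control, in both duplicate plates, meaning non-specific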
HEK293 MPD ctr-1 = parental HEK293 nonspecific activity of TRPC6 inhibitors | shares compounds with TRPC6 inh | parental HEK293 membrane potential dye fluorescence | membrane potential signal change, % at 10 µM | 60% of 920 active;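 active = membrane potential signal shifting up or down by more than 3 SD of buffer-only wells, on both duplicate plates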
HEK293 MPD ctr-2 = counter-screen for TRPC6 modulators: effect in parental HEK293 cells | shares compounds with TRPC6 inh | membrane potential dye fluorescence | membrane potential signal change, % at 10 µM | 51% of 2,400 active;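 active = membrane potential signal moves up or down beyond 5 SD from buffer-only wells, on both duplicate plates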
HEK293 MPD ctr 2-2 = second check of TRPC6 modulator effects in parental HEK293 cells. shares compounds with TRPC6 inh. membrane potential dye fluorescence; after compound, maximal acetylcholine stimulation. inhibition, % at 10 µM. 14% of 2,400 active. AID 488926;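 active = membrane potential signal drops by more than 5 SD from the mean control signal, in both duplicate plates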;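 also: plate controls were acetylcholine ECmax control wells for no effect and buffer only wells for full effect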
TRPC4 ctr mod = mouse TRPC4 off-target activity of TRPC6 modulators | shares compounds with TRPC6 inh | HEK293 TRPC4/mu-opioid, membrane potential fluorescence | percent change from control (negative = decrease, positive = increase), % at 10 µM | 69% of 2,400 active | AID 488927;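 active = membrane potential signal moved up or down beyond 5 SD of buffer control wells, in both duplicate plates, actives on both sides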;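 also: plate controls were assay buffer wells for no effect and DAMGO maximal-effect wells for full effect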
TRPC4 ctr inh 2 = second check of whether TRPC6 modulators also affect mouse TRPC4. inhibition, % at 10 µM. AID 488928. HEK293 TRPC4/mu-opioid, membrane potential dye fluorescence; stimulated with maximal-effect DAMGO. shares compounds with TRPC6 inh. 55% of 2,400 active;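 active = drop in membrane potential signal beyond 5 SD of the control wells in both duplicate plates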;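 also: TRPC4 counter screen for TRPC6 hits run under conditions tuned for TRPC6 not TRPC4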
TRPC6 inh conf = confirmation of mouse TRPC6 inhibitors. shares compounds with TRPC6 inh. HEK293-TRPC6, membrane potential dye, ACh-evoked depolarization. AID 488960. 43% of 3,300 active. inhibition, % at 10 µM;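 active = fluorescence ratio falls more than 5 SD below the full-stimulation control mean, in both duplicate runs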;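 also: integrated fluorescence ratio of peak minus minimum over baseline after agonist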
TRPC6 act confirm = confirmation of mouse TRPC6 activators | shares compounds with TRPC6 inh | HEK293-TRPC6 membrane potential dye fluorescence, FDSS | activation, % at 10 µM | 11% of 2,800 active;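 active = ratio signal rise beyond 5 SD above unstimulated control wells' mean, seen in both duplicate runs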;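 also: plate controls were buffer EC0 wells for no effect and acetylcholine ECmax response for full effect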
* = called active by the depositor; i = inactive; nt = no result shown. Shown are actives, neighbours in structure and some others; about 2.3% of the full set was active somewhere.

SMILES	TRPC6 inh	TRPC4 inh	TRPC4 agonist	TRPC6 activator	TRPC4 PAM	HEK293 MPD ctr-2	HEK293 MPD ctr 2-2	TRPC4 ctr mod	TRPC4 ctr inh 2	TRPC6 inh conf	TRPC6 act confirm	others
Cc1ccc(C(=O)O)cc1NCc1ccncc1	i	i	i	i	i	nt	nt	nt	nt	nt	nt
COc1ccc(N2CC(NS(=O)(=O)c3cccs3)CC2=O)cc1OC (stereo not given)	i	i	i	i	i	nt	nt	nt	nt	nt	nt
COc1ccc(-c2cc(C(F)(F)F)nc(N3CCN(C)CC3)n2)cc1	i	i	i	i	15*	nt	nt	nt	nt	nt	nt
O=C1OCCC1Sc1nnc(-c2cccnc2)n1-c1ccccc1F (stereo not given)	-7.5*	i	i	i	i	nt	nt	nt	nt	i	i	TRPC4 sel inh 2=i;TRPC4 spec=i;HEK293 MPD ctr 2-1=i;HEK293 MPD ctr-1=i
OC(C#CCCN1CCCCC1)(c1ccccc1)c1ccccc1	-8.8*	i	i	i	i	nt	nt	nt	nt	72%*	nt	TRPC4 sel inh 2=i;TRPC4 spec=6.0%*;HEK293 MPD ctr 2-1=14%*;HEK293 MPD ctr-1=6.0%*
CC1CCN(C(=O)CN(Cc2ccc(F)cc2)S(C)(=O)=O)CC1	i	i	i	i	i	nt	nt	nt	nt	nt	nt
Cc1ccc(-c2nnn(CC(=O)N3CCN(c4ccccc4)CC3)n2)o1	-5.3*	i	i	i	i	i	i	i	i	i	i
O=S(=O)([O-])CCC[n+]1c(SCCCS(=O)(=O)O)sc2ccc(Cl)cc21	i	i	i	i	i	nt	nt	nt	nt	nt	nt
CC(/C=N/NC(=O)CNc1n[nH]c(=O)[nH]c1=O)c1ccccc1 (stereo not given)	i	i	i	i	i	nt	nt	nt	nt	nt	nt
CCONc1ncnc2nonc12	i	i	i	i	i	nt	nt	nt	nt	nt	nt
CC(C)=CC1C(C(=O)Nc2ccc(S(=O)(=O)N3CCOCC3)cc2)C1(C)C (stereo not given)	i	i	i	i	i	nt	nt	nt	nt	nt	nt
COc1ccc(CCN=C(N)NS(=O)(=O)c2cc(F)ccc2OC)cc1	i	i	i	i	i	nt	nt	nt	nt	nt	nt
Cc1cc(Cl)c(S(=O)(=O)N2CCN(c3ccc(F)cc3)CC2)cc1OCC(=O)NC1CCCCC1	i	i	i	i	i	nt	nt	nt	nt	nt	nt
OC(C#CCN1CCCCCC1)(c1ccccc1)c1cccnc1 (stereo not given)	-7.3*	i	i	i	i	nt	nt	nt	nt	63%*	nt	TRPC4 sel inh 2=i;TRPC4 spec=3.4%*;HEK293 MPD ctr 2-1=8.5%*;HEK293 MPD ctr-1=4.8%*
Cc1ccc(S(=O)(=O)NCCNc2ccc([N+](=O)[O-])cc2)cc1	-5.6*	i	i	i	i	i	i	-14%*	i	i	i
O=C(Nc1nnc(-c2ccccc2Cl)o1)c1ccc(S(=O)(=O)N2CCCCCC2)cc1	-6.3*	i	71*	i	i	i	i	-10%*	i	i	i
CCOc1ccc2[nH]c3c(N4CCc5ccccc5C4)ncnc3c2c1	-6.5*	i	i	i	i	i	i	i	52%*	i	i
CCCCC(CC)Cn1c(N)c(C#N)c2nc3ccccc3nc21 (stereo not given)	-6*	i	i	i	i	i	i	i	i	i	i
CCN1CCN(c2cc(C)c3cc(NC(=O)c4cccs4)ccc3n2)CC1	-5.3*	i	i	i	i	i	i	i	i	i	i
COc1cc(OC)c2c(-c3ccccc3)cc(=O)oc2c1C(CCN1CCCC(C)C1)c1ccc(N(C)C)cc1 (stereo not given)	-5.9*	i	i	i	i	i	i	i	69%*	40%*	i
CC1=CC(=C(C#N)c2nc3ccccc3s2)C=C(C)N1CC1CCCO1 (stereo not given)	-9.8*	i	i	i	i	486%*	i	-92%*	i	i	i
CCN(CC)C(=O)C1CCN(C(=O)c2oc3ccc(C)cc3c2C)CC1	i	i	i	i	i	nt	nt	nt	nt	nt	nt
COc1ccc(NC(=O)COc2ccccc2C(=O)NCC(c2ccccc2)N(C)C)cc1Cl (stereo not given)	-5.3*	i	45*	i	i	i	i	i	86%*	48%*	i
O=C1/C(=C/c2cccs2)CCC/C1=C\c1cccs1	i	i	i	i	i	nt	nt	nt	nt	nt	nt
O=C(Nc1cc(S(=O)(=O)N2CCCCC2)ccc1N1CCCCC1)c1ccncc1	i	i	i	i	i	nt	nt	nt	nt	nt	nt
O=S(=O)(NCCN1CCOCC1)c1cccc(C(F)(F)F)c1	i	i	i	i	i	nt	nt	nt	nt	nt	nt
Cc1nc2ccccc2c(=O)n1NC(=O)c1cc(Br)ccc1Cl	i	i	i	i	i	nt	nt	nt	nt	nt	nt
COc1ccc2nc(C)cc(NCCN3CCOCC3)c2c1	-9.5*	i	i	i	i	-328%*	88%*	-64%*	54%*	65%*	i
COc1ccc(/C=N/n2c(-c3n[nH]c4c3CCC4)n[nH]c2=S)cc1	-5*	i	i	i	i	i	i	i	i	i	nt

High-throughput results: PubChem, Johns Hopkins Ion Channel Center
